Screens from PubChem BioAssay.
Apaf1 activ – activators of human Apaf-1 apoptosome | O14727 | Apaf-1 apoptosome caspase-3 activation, DEVD-Rh110 fluorescence; active compounds read low | activity change, negative = activation, % at 20 µM | 0.31% of 330,000 active | AID 489031;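 active = activity change at or below -40% at 20 µM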
Target sequence (O14727 whole entry, looked up): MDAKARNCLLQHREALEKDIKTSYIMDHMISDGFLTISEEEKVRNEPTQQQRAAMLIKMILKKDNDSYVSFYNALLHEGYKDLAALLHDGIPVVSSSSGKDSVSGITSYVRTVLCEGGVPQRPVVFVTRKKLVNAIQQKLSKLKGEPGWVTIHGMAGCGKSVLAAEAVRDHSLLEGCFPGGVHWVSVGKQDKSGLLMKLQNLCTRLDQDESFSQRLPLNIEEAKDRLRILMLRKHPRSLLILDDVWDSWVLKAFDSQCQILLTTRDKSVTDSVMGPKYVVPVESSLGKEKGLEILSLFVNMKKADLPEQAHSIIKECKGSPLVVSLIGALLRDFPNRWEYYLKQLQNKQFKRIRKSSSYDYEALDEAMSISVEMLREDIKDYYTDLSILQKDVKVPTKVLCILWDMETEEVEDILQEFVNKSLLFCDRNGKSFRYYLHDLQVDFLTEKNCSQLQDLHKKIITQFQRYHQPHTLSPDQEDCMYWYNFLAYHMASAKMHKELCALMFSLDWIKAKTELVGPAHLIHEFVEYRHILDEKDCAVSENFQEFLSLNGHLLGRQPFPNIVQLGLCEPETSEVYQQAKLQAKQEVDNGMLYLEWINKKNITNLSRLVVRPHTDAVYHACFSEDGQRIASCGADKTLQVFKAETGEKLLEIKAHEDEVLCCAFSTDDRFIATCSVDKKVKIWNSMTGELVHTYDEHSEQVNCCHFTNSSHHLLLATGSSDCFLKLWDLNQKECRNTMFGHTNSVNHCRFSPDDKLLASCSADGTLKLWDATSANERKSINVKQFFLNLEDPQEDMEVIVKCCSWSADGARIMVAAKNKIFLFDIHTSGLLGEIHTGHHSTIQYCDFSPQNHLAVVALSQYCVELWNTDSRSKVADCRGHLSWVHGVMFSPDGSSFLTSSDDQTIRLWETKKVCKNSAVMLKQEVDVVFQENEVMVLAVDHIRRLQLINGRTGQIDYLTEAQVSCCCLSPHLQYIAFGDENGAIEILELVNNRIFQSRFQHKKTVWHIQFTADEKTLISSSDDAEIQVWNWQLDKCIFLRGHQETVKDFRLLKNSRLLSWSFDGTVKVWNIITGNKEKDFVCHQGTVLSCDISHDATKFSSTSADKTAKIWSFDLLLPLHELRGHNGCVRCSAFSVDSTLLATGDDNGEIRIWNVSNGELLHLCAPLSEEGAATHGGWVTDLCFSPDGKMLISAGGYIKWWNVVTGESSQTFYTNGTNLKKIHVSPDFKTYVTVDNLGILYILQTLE
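Material: reconstituted apoptosome of Apaf-1, cytochrome c, caspase-9, procaspase-3; times: 30 min preincubation, 50 min reaction, room temperature; measured by: fluorescence, 540 nm emission, 480 nm excitation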
Rh110 act interf – counter-screen for Apaf-1 activators: fluorescence interference. 980 tested, under 10 active. fluorescence interference (activity change), % at 20 µM, hits read low. AID 504616. Rh110 fluorescence interference, quenched caspase reaction, Ex480/Em540. shares compounds with Apaf1 activ;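 active = mean activity change at or below -40% when tested at 20 µM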
Apaf-1 act conf – confirmation of human Apaf-1 activators. shares compounds with Apaf1 activ. reconstituted apoptosome caspase-3 activity, DEVD-Rh110 fluorescence; active compounds read low. activity change, negative = activation, % at 20 µM. 5% of 980 active. AID 504617;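 active = mean activity change at or below -40%, meaning activation of 40% or more, at 20 µM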
Starred values were filed as active, the others as inactive; / = not tested or not shown. Only a sample is shown.

SMILES	Apaf1 activ	Rh110 act interf	Apaf-1 act conf
CC(=O)c1cc(O)c2ccccc2c1O	58.0	/	/
CCc1ccc(S(=O)(=O)/N=C2\C=C(Nc3cccc(C(=O)O)c3)C(=O)c3ccccc32)cc1	90.7	/	/
O=C(O)CCCN1C(=O)/C(=C/c2ccc(-c3nc4ccccc4s3)o2)SC1=S	-405.6*	10.7	-22.9
CN(C)CCCNC(=O)C[C@H]1C[C@H](C(=O)N2CCCCC2)[C@@]2(CCc3ccccc3)c3[nH]c4ccc(Cl)cc4c3CCN2C1=O	73.8	/	/
O=C(O)CC1S/C(=N/N=C/c2ccc(-c3ccc(Cl)cc3[N+](=O)[O-])o2)NC1=O (centres undefined)	52.1	/	/
COc1cc(OC)c2c(-c3ccccc3)cc(=O)oc2c1C(CCN1CCCCC1)c1ccc(N(C)C)cc1 (centres undefined)	54.4	/	/
C#CCOCCOCCOCCNc1nc(N2CCN(C(=O)CCCCCCCCCCNC(=O)[C@H]([C@@H](C)CC)n3cc(CCCCN=C(N)N)nn3)CC2)nc(N2CCN(C(=O)CCCCCCCCCCNC(=O)[C@H](CCCCN)n3cc(C[C@@H](C)CC)nn3)CC2)n1	55.5	/	/
CCN1CCN(S(=O)(=O)c2ccc(Cl)c(C(=O)N(C)Cc3cccs3)c2)CC1	57.8	/	/
COc1cc2c(cc1OC)-c1cc3ccc4c(c3c[n+]1CC2)OCO4	73.4	/	/
COCc1cc(=O)[nH]c(Sc2c(-c3ccccc3)c3ccc(Cl)cc3[nH]c2=O)n1	-49.5*	10.1	10.9
O=C(NCc1cccs1)c1cccnc1C(=O)O	-79.2*	4.5	13.5
Cn1nc(-c2ccc(Cl)cc2)nc2c(=O)n(C)c(=O)nc1-2	99.0	/	/
COc1ccccc1-c1sc2cc3c(cc2c1-c1ccc(OCCN2CCCCC2)cc1)OCO3	59.4	/	/
CCCCC1=CC2=C(c3ccco3)C(=O)C(C)(OC(=O)c3ccc(OC)cc3)C(=O)C2=CN1C1CC1 (centres undefined)	40.1	/	/
Cc1cnc(NC(=O)CSc2ncc(-c3ccccc3)n2Cc2ccco2)s1	41.9	/	/
COC(=O)c1ccc(C(=O)Nc2ccc(N)cc2N)cc1	48.2	/	/
CCc1sc(NC(=O)CCC(=O)O)nc1-c1cc2ccccc2oc1=O	-222.7*	3.2	3.5
CCCCCCSc1cc(-c2nc3cnccn3c2NCCCC)ccc1OC	46.1	/	/
COc1ccccc1-c1sc2ccccc2c1-c1ccc(OCCN2CCCCC2)cc1	62.1	/	/
CCN1CCN(C2=C(NS(=O)(=O)c3ccc(NC(C)=O)cc3)C(=O)c3ccccc3C2=O)CC1	73.7	/	/
CCN(CC)CCn1c(SCC(=O)Nc2ccc3c(c2)CCC3)nc2ccccc2c1=O	50.9	/	/
Cc1cc(Br)ccc1OCCCCN1CCC(C)CC1	-57.2*	-3.2	11.3
Cc1ccc(SCc2cc(-c3ccc(Cl)cc3)no2)cc1	78.3	/	/
CCOC(=O)C1CCN(C(=O)c2ccccc2NS(=O)(=O)c2ccccc2)CC1	-496.4*	16.2	18.6
Cn1c2c(c(=O)n(C)c1=O)CN(CCCN1CCOCC1)CN2	-59.0*	6.6	2.0
SMILES	Apaf1 activ	Rh110 act interf	Apaf-1 act conf
CSc1ccccc1NC(=O)CN(C)C(=O)c1ccc2c(c1)OCCO2	-74.5*	7.3	5.3
Cc1[nH][nH]c(=O)c1C(c1ccc(-c2cccc(C(=O)O)c2)o1)c1c(C)[nH][nH]c1=O	77.6	/	/
O=C(NC1CCCC1)c1ccc2nc(-c3ccco3)c(-c3ccco3)nc2c1	44.5	/	/
OC(CNCC1CCCO1)Cn1c2ccc(Cl)cc2c2cc(Cl)ccc21 (centres undefined)	43.3	/	/
CC(C)CC(=O)NC(=S)Nc1ccccc1F	-79.7*	-7.1	11.2
CC1CN(Cc2c(O)ccc3c2oc(=O)c2ccccc23)CC(C)O1 (centres undefined)	44.3	/	/
CCOC(=O)c1c(NC(=O)c2ccno2)c2cc([N+](=O)[O-])ccc2n1C	-45.2*	9.0	5.0
CCCCCCCNC(=O)C1(CC2CC(c3ccc(Cl)cc3)=NO2)CCNCC1 (centres undefined)	41.0	/	/
O=C(CNC(=O)c1ccc(Br)cc1)c1ccc(Br)cc1	-463.3*	-6.3	13.2
Cc1ccc(NC(=O)N2CCCC2C(=O)Nc2ccc3c(c2)OCCO3)cc1 (centres undefined)	-82.8*	-1.2	10.5
CC12CCC(=O)N1C(C(=O)Nc1ccccc1N1CCCCC1)CS2 (centres undefined)	48.1	/	/
Cc1cc(SCC(=O)OC(C)C(=O)N(C)c2ccccc2)nc2ccccc12 (centres undefined)	-323.8*	-1.0	8.4
CCCCNc1c(-c2ccc(SC(C)CC)cc2)nc2cnccn12 (centres undefined)	59.9	/	/
O=C1OC(Nc2cc(Br)cc3cccnc23)c2ccccc21 (centres undefined)	96.8	/	/
